Series [1] has as its system Hepatocyte. The series can be described thus: Oxidative metabolism in rat hepatocytes assessed as protein covalent binding per mg of protein after 2 hrs. In kind it is ADME, cell-based.
The species entered for series [2] is Rattus norvegicus. The series can be described thus: covalent protein labeling in rat assessed per mg of protein. Format: ADME, organism-based. The conditions noted are these: in vivo.
In series [3] the test system is Hepatocyte. Description: Oxidative metabolism in human hepatocytes assessed as protein covalent binding per mg of protein after 2 hrs. In kind it is ADME, cell-based.
A short description of series [4]: Drug excretion in rat bile assessed as total radioactivity after 24 hrs. Format: ADME. The settings on record: in vivo.
Series [5] addresses T1, Prostaglandin E2 receptor EP4 subtype (Homo sapiens, UniProt P35408). Description: Antagonist activity at human prostanoid EP4 receptor expressed in HEK293 cells assessed as inhibition of PGE2-induced cAMP accumulation by scintillation proximity assay. In kind it is functional, cell-based. In a few lines: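 HEK293 cells expressing EP4 receptors. Antagonism is read as inhibition of PGE2-evoked rise in intracellular cAMP, reported as IC50. Agonism is read as cAMP elevation in the same cells without PGE2, reported as EC50.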
Background: Cyclic AMP is a second messenger, typically raised through Gs and lowered through Gi signalling.

The species named for series [6] is Homo sapiens. The series can be described thus: Selectivity ratio of Ki for human prostanoid TP receptor to Ki for human prostanoid EP4.
The species named for series [7] is Homo sapiens. The series can be described thus: Selectivity ratio of Ki for human prostanoid DP receptor to Ki for human prostanoid EP4.
Series [8] is filed under the species Homo sapiens. Description: Selectivity ratio of Ki for human prostanoid EP2 receptor to Ki for human prostanoid EP4.
For series [9], the target named is T1, Prostaglandin E2 receptor EP4 subtype. The series can be described thus: Displacement of [3H]PGE2 from human prostanoid EP4 receptor expressed in HEK293-EBNA cells after 60 mins by scintillation counting. Format: cell-based. For orientation: Loss of bound radioactivity is the signal in a displacement assay; it reports binding, not function.
Series [10] has the same target. Description: Agonist activity at human prostanoid EP4 receptor expressed in HEK293 cells assessed as cAMP accumulation by scintillation proximity assay.
The species named for series [11] is Homo sapiens. The series can be described thus: Selectivity ratio of Ki for human prostanoid IP receptor to Ki for human prostanoid EP4.
For series [12], the species on record is Homo sapiens. Description: Selectivity ratio of Ki for human prostanoid EP1 receptor to Ki for human prostanoid EP4.
The species entered for series [13] is Homo sapiens. The series can be described thus: Selectivity ratio of Ki for human prostanoid FP receptor to Ki for human prostanoid EP4.
Series [14] is filed under the species Homo sapiens. Description: Selectivity ratio of Ki for human prostanoid EP3 receptor to Ki for human prostanoid EP4.
The nature of series [15]: Bioavailability in rat at 20 mg/kg, po and 5 mg/kg, iv. In kind it is ADME, organism-based. The conditions noted are these: in vivo. The method, boiled down:
(§1)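 Rat pharmacokinetics with potassium salts, given 20 mg/kg orally in 0.5% methocel and 5 mg/kg intravenously in 60% PEG 200. Half-life, oral bioavailability and clearance derived from these dosings.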

A short description of series [16]: Clearance in rat at 20 mg/kg, po and 5 mg/kg, iv. Format: ADME, organism-based. The settings on record: in vivo. In a few lines: as §1
The nature of series [17]: Half life in rat at 20 mg/kg, po and 5 mg/kg, iv. In kind it is ADME, organism-based. The conditions noted are these: in vivo. The method, boiled down: as §1
Series [18] deals with Rattus norvegicus. The series can be described thus: Antiinflammatory activity in rat assessed as inhibition of complete Freund's adjuvant-induced paw swelling at 0.6 mg/kg administered daily once 9 days after adjuvant challenge measured on day 18.
The test system of series [19] is Rattus norvegicus. Description: Analgesic activity against carrageenan-induced mechanical hyperalgesia in rat assessed as paw withdrawal latency at 10 mg/kg. In kind it is functional. The method, boiled down: (§2)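 Rats given carrageenan injection into the paw at t = 0 h, test article dosed at t = 2 h. At t = 3 h mechanical pressure is applied to the paw and paw withdrawal latency is recorded. Statistics by one-way ANOVA with Dunnett's test versus vehicle control.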

Series [20] in a line: Metabolic stability in rat hepatocytes assessed as parent compound remaining after 2 hrs. The settings on record: read-out: Stability. Format: ADME, cell-based, Hepatocyte. In a few lines: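 Incubation with rat hepatocytes for 2 h. The mixture is analysed by LC/MS for percent parent remaining and metabolite identity.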
The species entered for series [21] is Rattus norvegicus. Description: Analgesic activity against carrageenan-induced mechanical hyperalgesia in rat assessed as paw withdrawal latency. Format: functional, organism-based. In a few lines:
as §2

Series [22] has as its system Rattus norvegicus. Description: Antiinflammatory activity in rat assessed as inhibition of complete Freund's adjuvant-induced paw swelling administered daily once 9 days after adjuvant challenge measured on day 18. Format: functional, organism-based. In a few lines: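 Adjuvant arthritis in rats: complete Freund's adjuvant injected into the left hind paw on day 0. Dosing once daily for 9 days, starting on day 9. Secondary paw volume measured on day 18. Percent inhibition is calculated from the difference between each treated group (n = 7/group) and vehicle control; SEM reported.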

Broadly, the IC50 is the concentration needed to halve the response being measured. One may read the Ki as the equilibrium dissociation constant of an inhibitor or competing ligand from its target. Lower therefore signals a stronger hold on the target. One may read the EC50 as the concentration that produces a half-maximal response. In general, bioavailability refers to the share of a dose that reaches the circulation, judged against a reference dose that is usually intravenous. The low end stands for poor availability, the high end for good availability. As usually defined, the half-life is the time in which the quantity being followed falls by half.

Activity calls are given as the source filed them. No cut-off for these calls is given here.

T1 sequence (P35408 whole entry): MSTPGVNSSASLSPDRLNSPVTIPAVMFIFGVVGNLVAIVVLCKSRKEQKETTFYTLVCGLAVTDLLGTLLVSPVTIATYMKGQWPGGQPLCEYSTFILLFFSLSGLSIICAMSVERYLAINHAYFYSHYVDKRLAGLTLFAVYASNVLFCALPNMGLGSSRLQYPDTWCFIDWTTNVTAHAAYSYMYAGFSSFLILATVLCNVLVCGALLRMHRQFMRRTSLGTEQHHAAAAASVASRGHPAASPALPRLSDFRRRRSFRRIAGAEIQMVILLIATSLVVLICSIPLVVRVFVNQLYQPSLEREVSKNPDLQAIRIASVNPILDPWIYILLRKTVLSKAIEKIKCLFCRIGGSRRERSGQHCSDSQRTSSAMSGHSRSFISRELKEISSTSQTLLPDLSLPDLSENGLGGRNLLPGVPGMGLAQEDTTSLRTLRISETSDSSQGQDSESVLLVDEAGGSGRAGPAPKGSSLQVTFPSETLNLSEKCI

In the case of `[3H]c1cc2c(c(C(=O)N[C@@H](C)c3ccc(C(=O)O)cc3)c1)N(Cc1ccc(C(F)(F)F)cc1)CC2`, the Activity in the series on Hepatocyte [1] was found to be 56 pmolequiv/mg; in the series listed under Rattus norvegicus [2] it was 5 pmol; in the series on Hepatocyte [3], 28 pmolequiv/mg; in series [4], 86%.

With `C[C@H](NC(=O)c1cccc2c1N(Cc1cccc(C(F)(F)F)c1)CC2)c1ccc(C(=O)O)cc1`, in series [5], the IC50 was > 10000 nM. Besides, the Ratio Ki in the series listed under Homo sapiens [6], in the series filed under Homo sapiens [7], in the series listed under Homo sapiens [8], in the series listed under Homo sapiens [11], in the series listed under Homo sapiens [12] and in the series filed under Homo sapiens [13] was > 1000 each time. Besides, the Ratio Ki in the series listed under Homo sapiens [14] is > 1000. The molecule further yielded a Ki in series [9] of 0.4 nM. Also, the EC50 in series [10] came out at 0.2 nM.

`C[C@H](NC(=O)c1cccc2c1N(Cc1cc(Br)cc(Br)c1)CC2)c1ccc(C(=O)O)cc1`: the IC50 in [5] is > 10000 nM. Also, the Ratio Ki in the series filed under Homo sapiens [6] is > 1000; in the series listed under Homo sapiens [7], 209; in the series filed under Homo sapiens [8] it was 151; in the series filed under Homo sapiens [11], > 1000; in the series filed under Homo sapiens [12], > 1000; in the series filed under Homo sapiens [13] it was > 1000. For the same molecule, in the series filed under Homo sapiens [14], the Ratio Ki is > 1000. In series [9], this molecule had a Ki of 0.33 nM. The EC50 in [10] stood at 0.36 nM.

Regarding `C[C@H](NC(=O)c1cccc2c1N(Cc1ccc(Cl)c(Cl)c1)CC2)c1ccc(C(=O)O)cc1`, the IC50 in series [5] was 1.1 nM. Further, the Ratio Ki is > 1000 in the series filed under Homo sapiens [6]; 241 in the series listed under Homo sapiens [7]; 338 in the series listed under Homo sapiens [8]; > 1000 in the series filed under Homo sapiens [11]; > 1000 in the series listed under Homo sapiens [12]; > 1000 in the series filed under Homo sapiens [13]. Also, the Ratio Ki in the series listed under Homo sapiens [14] is > 1000. The molecule also had a bioavailability in [15] of 73%. Further, the affinity in series [9] corresponds to a Ki of 0.34 nM. Further, the clearance in series [16] is 12 mL/min/kg. The molecule further showed a half-life in series [17] of 4.8 h.

Regarding `C[C@H](NC(=O)c1cccc2c1N(Cc1cccc(Cl)c1)CC2)c1ccc(C(=O)O)cc1`, the 50% inhibitory concentration (IC50) in series [5] was > 10000 nM. Moreover, the Ratio Ki is > 1000 in the series filed under Homo sapiens [6]; > 1000 in the series listed under Homo sapiens [7]; 595 in the series filed under Homo sapiens [8]; > 1000 in the series filed under Homo sapiens [11]; > 1000 in the series filed under Homo sapiens [12]; > 1000 in the series filed under Homo sapiens [13]. In the series filed under Homo sapiens [14], the Ratio Ki was > 1000. The bioavailability in series [15] stood at 65%. Also, the Ki in [9] was determined as 0.44 nM. The clearance in series [16] turned out to be 26 mL/min/kg. For the same molecule, in series [10], the EC50 came to 0.82 nM. The molecule further gave a half-life in series [17] of 4.4 h.

Turning to `C[C@H](NC(=O)c1cccc2c1N(Cc1ccc(C(F)(F)F)cc1)CC2)c1ccc(C(=O)O)cc1`, the IC50 in [5] worked out at 2.1 nM. For the same molecule, the Ratio Ki in the series listed under Homo sapiens [6], in the series listed under Homo sapiens [7], in the series listed under Homo sapiens [8], in the series listed under Homo sapiens [11], in the series listed under Homo sapiens [12] and in the series listed under Homo sapiens [13] was > 1000 each time. Besides, the Ratio Ki in the series filed under Homo sapiens [14] was > 1000. For the same molecule, in the series on Rattus norvegicus [18], the inhibition entry is “Active”. The figures for the Activity in the series with Rattus norvegicus [19] and in the series filed under Rattus norvegicus [21] were 64% and “Dose-dependent effect”, respectively. Also, the bioavailability in series [15] was 48%. This molecule yielded a Ki in series [9] of 0.37 nM. In addition, in [16], the clearance is 11 mL/min/kg. Besides, the remaining at 2 h in series [20] was 36%. Besides, the inhibition entry in the series with Rattus norvegicus [22] is “Dose-dependent effect”. In [17], this molecule had a half-life of 4.1 h.

(Values after ChEMBL document CHEMBL1641558, “A novel series of potent and selective EP(4) receptor ligands: facile modulation of agonism and antagonism” (Bioorg Med Chem Lett, 2011).)
